Measured values gathered from unrelated publications.
Each line is one published result; the experiments were not run side by side.
SPHK1: Sphingosine kinase 1 (SPHK1, Homo sapiens, UniProt Q9NYA1)
EDNRA: Endothelin-1 receptor (EDNRA, Homo sapiens, UniProt P25101)
ADORA2A: Adenosine receptor A2a (ADORA2A, Homo sapiens, UniProt P29274)
EHMT1: Histone-lysine N-methyltransferase EHMT1 (EHMT1, Homo sapiens, UniProt Q9H9B1)
CNR1: Cannabinoid receptor 1 (CNR1, Homo sapiens, UniProt P21554)
OPRK1: Kappa-type opioid receptor (OPRK1, Homo sapiens, UniProt P41145)
PARP1: Poly [ADP-ribose] polymerase 1 (PARP1, Homo sapiens, UniProt P09874)
PDE5A: cGMP-specific 3',5'-cyclic phosphodiesterase (PDE5A, Homo sapiens, UniProt O76074)

SMILES	target	effect on	mode	technique	tested at	setting	inhibition [%]
CCCC=CCOc1ccc(-c2noc([C@@H]3CCCN3C(=N)N)n2)cc1C(F)(F)F	SPHK1	enzyme activity	inhibitor	radiometric	1 µM		12
COc1cc(NC(C)=O)c(Cl)cc1C(=O)Nc1nccs1	EDNRA	cell-free assay			10 µM		-1.4
CCCCCC=CCOc1ccc(-c2noc([C@@H]3CCCN3C(=N)N)n2)cc1C(F)(F)F (mixture of isomers)	SPHK1	enzyme activity	inhibitor	radiometric	1 µM		54
COc1ccc(-c2nc3cc(CCN4CCCCC4)ccc3o2)cc1OC	ADORA2A	ligand displacement		radioligand	10 µM	cell membranes	10
O=C1C=C2CC3(O)COc4c(ccc(O)c4O)C3=C2C=C1O (stereo not drawn)	EHMT1	cell-free assay			10 µM		11
[H]/N=C(\N)N1CCC[C@H]1c1nc(-c2ccc(OCC=Cc3ccc(C(F)(F)F)cc3)c(C(F)(F)F)c2)no1	SPHK1	enzyme activity	inhibitor	radiometric	1 µM		20
COCCOc1ccc(N2CCN(CCc3ccc4oc(-c5ccco5)nc4c3)CC2)cc1	ADORA2A	ligand displacement		radioligand	10 µM	cell membranes	10
O=c1oc2c(O)c(O)cc3c(=O)oc4c(O)c(O)cc1c4c23	EHMT1	cell-free assay			10 µM		6
CN1CCN(CCCOc2ccc(=O)n(-c3ccc(Cl)c(Cl)c3)n2)CC1	CNR1	ligand displacement			1 µM		27.4
O=C(Nc1ccc(S(=O)(=O)N2CCC(Cl)CC2)cc1)c1ccc([N+](=O)[O-])o1	OPRK1	cell-free assay			10 µM		7
Nc1ccc2c(c1)CCCn1nnnc1-2	PARP1	enzyme activity	inhibitor		10 µM		31
O=C(c1ccc(Cl)cc1)N(Cc1ccccc1)C1CCCCC1	CNR1	cell-free assay			10 µM		11.1
CCCNc1nc2ccccc2n1Cc1ccc(Cl)cc1	OPRK1	ligand displacement			10 µM		11.1
CN(C)C1CCN(CC#Cc2nn(C3CCCC3)c3nc(NCc4ccccc4)ncc23)C1 (stereo not drawn)	Cytoplasmic tyrosine-protein kinase BMX (BMX, Homo sapiens, UniProt P51813)	enzyme activity	inhibitor	FRET	1 µM		4
CC(C)CCn1c(SCC(=O)Nc2ccccc2C(F)(F)F)nc2nccnc2c1=O	SPHK1	enzyme activity	inhibitor		10 µM		< 20
Cn1cncc1C1=CN(c2ncnc3[nH]cnc23)CCS1	Interleukin-1 receptor-associated kinase-like 2 (IRAK2, Homo sapiens, UniProt O43187)	enzyme activity	inhibitor	radiometric	50 nM		30.7
COC(=O)[C@@H]1Cc2c([nH]c3ccccc23)[C@H](c2cccnc2)N1	PDE5A	enzyme activity	inhibitor	FP	50 µM		72
COc1cccc2nc(-c3ccc(C(=O)N4CCN(C(=O)C5CC5)CC4)cc3F)[nH]c(=O)c12	PARP1	enzyme activity	inhibitor	ELISA	10 µM		56
COc1ccc(-c2nc3cc(CCN4CCN(c5ccccc5)CC4)ccc3o2)cc1OC	ADORA2A	ligand displacement		radioligand	10 µM	cell membranes	5
COC(=O)[C@@H]1Cc2c([nH]c3ccccc23)[C@H](c2ccc(OC)c(OC)c2)N1	PDE5A	enzyme activity	inhibitor	FP	50 µM		8
COc1ccc(F)cc1C(=O)NCc1ccc(-c2nn([C@@H](C)C(F)(F)F)c(N)c2C(N)=O)cc1	Mitogen-activated protein kinase kinase kinase 3 (MAP3K3, Homo sapiens, UniProt Q99759)	target engagement in cells	inhibitor	chemoproteomics	1 µM		-38.6
COC(=O)[C@@H]1Cc2c([nH]c3ccccc23)[C@@H](c2ccc(OC)c(OC)c2)N1C(=O)CCl	PDE5A	enzyme activity	inhibitor	FP	50 µM		22
Ic1cccc2cnccc12	Sigma non-opioid intracellular receptor 1 (SIGMAR1, Homo sapiens, UniProt Q99720)	ligand displacement		radioligand	10 µM		21
O=C(c1ccc(-c2nc3ccccc3c(=O)[nH]2)c(F)c1)N1CCn2c(nnc2C(F)(F)F)C1	PARP1	enzyme activity	inhibitor	ELISA	1 µM		13

SMILES	target	effect on	mode	technique	tested at	setting	inhibition [%]
COc1ccc([C@@H]2c3[nH]c4ccccc4c3C[C@@H]3C(=O)N(C(C)(C)C)C(=O)N23)cc1OC	PDE5A	enzyme activity	inhibitor	FP	50 µM		54
O=C(Oc1cc(O)cc2c1C[C@@H](OC(=O)c1cc(O)c(O)c(O)c1)[C@@H](c1cc(O)c(O)c(O)c1)O2)c1cc(O)c(O)c(O)c1	EHMT1	cell-free assay			10 µM		-4
CCN1C(=O)[C@@H]2Cc3c([nH]c4ccccc34)[C@H](c3cccnc3)N2C1=O	PDE5A	enzyme activity	inhibitor	FP	50 µM		24
O=c1c(-c2cc(O)c(O)c(O)c2)coc2cc(O)c(O)c(O)c12	EHMT1	cell-free assay			10 µM		0
O=C1CCCc2ccc(F)cc2N1	PARP1	enzyme activity	inhibitor		10 µM		0
COc1ccc(-c2nc3cc(CCCN4CCCCC4)ccc3o2)cc1OC	ADORA2A	ligand displacement		radioligand	10 µM	cell membranes	10
N=C(N)N1CCC[C@H]1c1nc(-c2ccc(CCC3CCCCC3)c(C(F)(F)F)c2)no1	SPHK1	enzyme activity	inhibitor	radiometric	1 µM		15
Cc1cc(O)c(C=O)c2c1C(=O)Oc1c(C)c(O)c3c(c1O2)C(O)OC3=O (stereo not drawn)	EHMT1	cell-free assay			10 µM		-4
N#Cc1cc(Cn2c(N3CCCC3)nc3ccccc32)ccc1F	OPRK1	ligand displacement			10 µM		-11.7
O=C(NCCNC(=O)c1n[nH]c(=O)c2ccccc12)c1cccc(CN2C(=O)CNC2=O)c1	PARP1	enzyme activity	inhibitor		0.5 µM		~50
CCN1C(=O)[C@@H]2Cc3c([nH]c4ccccc34)[C@H](c3ccc(OC)c(OC)c3)N2C1=O	PDE5A	enzyme activity	inhibitor	FP	50 µM		52
Oc1cccc(Nc2nc(-c3ccc(F)cc3F)cs2)c1	EDNRA	cell-free assay			10 µM		-11.2
N=C(N)N1CCC[C@H]1c1nc(-c2ccc(CCc3ccc(C(F)(F)F)cc3)c(C(F)(F)F)c2)no1	SPHK1	enzyme activity	inhibitor	radiometric	1 µM		12
COc1ccc(-n2nc(OCCCN3CCCCC3)ccc2=O)cc1	CNR1	ligand displacement			1 µM		43.8
c1coc(-c2nc3cc(CN4CCNCC4)ccc3o2)c1	ADORA2A	ligand displacement		radioligand	10 µM	cell membranes	15
C=CCN1C(=O)[C@H]2Cc3c([nH]c4ccccc34)[C@@H](c3ccc(Br)s3)N2C1=O	PDE5A	enzyme activity	inhibitor	FP	10 µM		96
[H]/N=C(\N)N1CCC[C@H]1c1nc(-c2ccc(OCC=Cc3cccc(C(F)(F)F)c3)c(C(F)(F)F)c2)no1	SPHK1	enzyme activity	inhibitor	radiometric	1 µM		0
Cc1cc(-c2ccc(/N=N/c3ccc4c(S(=O)(=O)O)cc(S(=O)(=O)O)c(N)c4c3O)c(C)c2)ccc1/N=N/c1ccc2c(S(=O)(=O)O)cc(S(=O)(=O)O)c(N)c2c1O	EHMT1	cell-free assay			10 µM		48
O=C1N=C(N2CCCCN2)S/C1=C\c1ccc(F)cc1O	EDNRA	ligand displacement		radioligand	10 µM		< 10
O=C(CSc1nc2nccnc2c(=O)n1CCc1ccccc1)Nc1nccs1	Phosphatidylinositol 4-phosphate 3-kinase C2 domain-containing subunit beta (PIK3C2B, Homo sapiens, UniProt O00750)	enzyme activity	inhibitor		10 µM		68
CC(C)(C)c1ccc(CCc2ccc(-c3noc([C@@H]4CCCN4C(=N)N)n3)cc2C(F)(F)F)cc1	SPHK1	enzyme activity	inhibitor	radiometric	1 µM		17
CC(C)(C)N1C(=O)[C@H]2Cc3c([nH]c4ccccc34)[C@@H](c3cccnc3)N2C1=O	PDE5A	enzyme activity	inhibitor	FP	50 µM		90
O=C(c1ccc(F)cc1)N(Cc1ccccc1)C1CCCCC1	OPRK1	ligand displacement			10 µM		33
O=C(CSc1nc2nccnc2c(=O)n1CCc1ccccc1)Nc1ccccc1	SPHK1	enzyme activity	inhibitor		10 µM		< 20
